Source: PubChem BioAssay
Beta apoptosis = blocks beta cell apoptosis. INS-1E cytokine-induced death, ATP luminescence, 48 h; percent of positive-control rescue, neutral wells zero. protection from apoptosis, % (concentration not given with the values). actives 0.8% (n = 300,000);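 active = Every replicate reaches about 75%, or at least half do and their mean reaches it too, limit read from the data; inconclusive = At least half of replicates reach the limit but their mean does not; inactive = Under half of replicates reach the limit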;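 also: 0% = cytokine-treated negative control wells and 100% = positive control rescue; higher means more ATP so stronger rescue from cytokine killing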
SKKanGAS inh = SKKanGAS growth inhibition | actives 1.3% (n = 300,000) | S. pyogenes SKKanGAS, kanamycin growth, BacTiter-Glo, 6 h | inhibition, % at 7.5 µM;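 active = mean replicate score, as percent of positive control median, at least 50; inconclusive = mean below 50 but one replicate at or above 50; inactive = mean and every replicate below 50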;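 also: strain carries kanamycin resistance gene driven by streptokinase promoter and grows in 40 µg/ml kanamycin; loss of luminescence reflects streptokinase promoter inhibition or plain growth inhibition; 0% = median of DMSO wells and 100% = positive control at its reference dose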
T cruzi repl = blocks replication of Trypanosoma cruzi | AID 1885 | inhibition, % (test concentration not listed) | T. cruzi beta-gal in NIH3T3, luminescence, 90 h | actives 1.4% (n = 300,000);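 active = mean inhibition across valid replicates above about 55%, limit read from the data; inconclusive = mean below that limit but half or more replicates reach it; inactive = mean below it, under half of replicates reach it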;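 also: signal also drops with host cell toxicity which is not excluded here; 0% = plate median of DMSO wells and 100% = zero luminescence signal; higher percent means less beta-gal luminescence so fewer parasites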
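Assay system: NIH/3T3 host cells with β-galactosidase reporter T. cruzi; input: 5,000 host fibroblasts per well; compound: single 50 nL compound addition per well in DMSO; timing: ≥90 h infection period, 3 h prior cell attachment; measured by: GalScreen β-gal luminescence, detergent lysis, 60 min; evaluation: percent inhibition of parasite-derived β-gal signal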
CSC inhib = blocks cancer stem cells | cancer stem cell-like cells viability, luminescence | actives 1.1% (n = 300,000) | inhibition, % at 7.5 µM; in the data active = inhibition above about 75%; inconclusive = no clear call, values can overlap the other calls; tested in HMLE shEcad cells
Calb FLC = C. albicans growth modulation with fluconazole | C. albicans CaCi-2 (fluconazole-resistant clinical isolate) + fluconazole, Alamar Blue growth, 48 h | growth inhibition, % (test concentration not listed) | actives 0.57% (n = 300,000) | AID 1979;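 active = growth inhibition above about 58% in most replicates, limit read from the data, passing the limit was not always enough; inconclusive = exactly half the replicates above a set limit; inactive = most replicates below a set limit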;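 also: all wells also contain fluconazole at 8 µg/ml as a sub-toxic cotreatment; 0% = median of DMSO wells and 100% = median of geldanamycin control wells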
Mdm2 MdmX PPI = disrupts the human Mdm2-MdmX interaction; SaOS-2 split-luciferase Mdm2/MdmX complementation, luminescence; inhibition, % at 8 µM; AID 485346; O15151+Q00987; actives 3% (n = 330,000);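 active = inhibition of at least 50% at 8 µM in the primary screen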
Target sequence (O15151 whole entry, looked up): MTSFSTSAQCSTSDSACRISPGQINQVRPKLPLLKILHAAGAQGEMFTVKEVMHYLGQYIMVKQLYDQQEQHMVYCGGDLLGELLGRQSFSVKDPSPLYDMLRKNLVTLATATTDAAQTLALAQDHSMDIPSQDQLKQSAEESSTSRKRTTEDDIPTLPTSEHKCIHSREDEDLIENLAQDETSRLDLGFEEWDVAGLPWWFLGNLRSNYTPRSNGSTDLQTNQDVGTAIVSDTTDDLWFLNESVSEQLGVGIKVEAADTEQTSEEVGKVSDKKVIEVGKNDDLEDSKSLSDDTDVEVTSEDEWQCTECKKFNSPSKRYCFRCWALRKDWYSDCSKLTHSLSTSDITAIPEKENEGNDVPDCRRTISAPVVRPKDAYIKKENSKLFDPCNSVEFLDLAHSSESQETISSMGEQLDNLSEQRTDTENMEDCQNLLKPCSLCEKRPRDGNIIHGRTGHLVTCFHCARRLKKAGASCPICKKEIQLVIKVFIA
Target sequence (Q00987 whole entry, looked up): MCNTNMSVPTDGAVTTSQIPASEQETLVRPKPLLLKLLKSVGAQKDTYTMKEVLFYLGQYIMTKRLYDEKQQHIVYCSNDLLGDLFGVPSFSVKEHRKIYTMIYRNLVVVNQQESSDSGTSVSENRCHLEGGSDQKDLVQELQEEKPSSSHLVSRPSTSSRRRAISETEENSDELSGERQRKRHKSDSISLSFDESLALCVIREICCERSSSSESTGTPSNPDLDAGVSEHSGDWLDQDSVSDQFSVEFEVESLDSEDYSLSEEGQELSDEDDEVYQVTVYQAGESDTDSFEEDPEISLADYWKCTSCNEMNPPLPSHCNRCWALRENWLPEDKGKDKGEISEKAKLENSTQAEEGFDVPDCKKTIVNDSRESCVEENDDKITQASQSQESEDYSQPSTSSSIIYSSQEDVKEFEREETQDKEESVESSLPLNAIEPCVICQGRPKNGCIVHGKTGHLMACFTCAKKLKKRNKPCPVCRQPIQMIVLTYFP
Starred values were filed as active, the others as inactive; ? = inconclusive; / = no result given. Compounds with a hit are over-represented: about 5.7% of the library has one in this group of screens.

SMILES	Beta apoptosis	SKKanGAS inh	T cruzi repl	CSC inhib	Calb FLC	Mdm2 MdmX PPI
COc1ccc(CCN(Cc2cccs2)S(=O)(=O)c2ccc(S(=O)(=O)N3CCCCCC3)cc2)cc1OC	0	8	11	-4	-12	3
O=C(Cn1c(NCCO)nc2ccccc21)Nc1ccc2c(c1)OCCCO2	/	/	/	/	/	-5
CCc1nnc(NC(=O)CCS(=O)(=O)c2ccc(C)cc2)s1	-7	7	-8	-15	32	42
Cc1ccc(Cl)cc1NC(=S)N(Cc1cccnc1)Cc1ccccc1Cl	4	6	72*	5	28	4
Cc1cc(C)n(-c2nc(-n3nc(C)cc3C)c3c4c(sc3n2)COC(C)(C)C4)n1	1	6	21	-14	3	32
CC(C)c1ccccc1-n1c(SCC(=O)N2CCc3ccccc3C2)nc2ccccc2c1=O	121*	-2	13	12	29	48
Cc1cccn2c(/C=N/OCc3cccc(F)c3)c(-c3ccc(Cl)cc3)nc12	5	20	22	85*	1	21
O=C(C1=C[C@H](c2ccc(C(F)(F)F)cc2)C[C@H](OCc2ccc(CO)cc2)O1)N1CCN(Cc2ccc3c(c2)OCO3)CC1	14	23	65*	80*	6	45
CCOC(=O)c1sc(NC(=O)c2cc(-c3cccc(O)c3)on2)c(C(=O)OCC)c1C	/	3	-15	-1	2	43
O=C(COC(=O)c1ccc(O)cc1)c1ccc2c(c1)OCCO2	/	/	/	/	/	-24
COc1cc2oc3ccc(C#Cc4ccc(N)cc4)cc3c(=O)c2cc1OC	/	78*	13	4	1	/
CCn1cc(C(=O)N[C@H](C)c2ccccc2)c(=O)c2cc(F)c(N3CCN(C)CC3)cc21	6	-5	26	75*	-5	22
O=C(Nc1ccc(-c2cccc(F)c2)cc1)C1CCCN(Cc2ccccn2)C1 (stereo not given)	-7	52*	9	5	1	17
CCOc1ccccc1CN1CCNC(=O)C1CC(=O)NCCN1CCOC1=O (stereo not given)	-2	0	-10	-8	-8	-11
COc1ccc(N2CCN(C(=O)COC(=O)c3ccc(C)o3)CC2)cc1	/	2	-2	-12	0	40
O=S(=O)(NC1CC1)c1ccc(Cl)cc1F	-2	0	-8	-5	-5	9
CCn1c(SCc2ccccc2Cl)nc2ccccc21	-2	74*	14	7	19	-19
O=c1c2ccccc2nc2c3ccccc3cnn12	7	5	10	-4	-12	-32
Cc1sc2ncnc(N3CCC(C(=O)NCC(=O)Nc4ccc(F)c(F)c4)CC3)c2c1C	-5	53*	24	-3	4	36
O=C(CNC(=O)N1CC(=O)Nc2ccccc21)NCc1ccccc1Cl	-7	3	-6	-19	0	0
Cc1ccc(SCCOCCN2CCc3ccccc3C2)cc1	-10	-2	61*	49	-27	-4
Cc1cc(/C=C2\SC(=S)NC2=O)c(C)n1-c1ccccc1	/	41	-2	13	27	0
COc1cccc(C(=O)C2CCCN(Cc3cccc(OCCO)c3)C2)c1 (stereo not given)	-4	-4	18	-6	-5	12
COc1ccc([N+](=O)[O-])cc1NC(=O)c1cccs1	4	-1	-4	0	-1	15
C[C@]12CC[C@@H]3c4ccc(O)cc4CC[C@H]3[C@@H]1CC[C@@H]2OC(=O)CCC1CCCC1	8	111*	-24	22	/	29
Cc1cc(Br)ccc1OCC(=O)NNC(=O)C(=O)Nc1ccccc1	-1	37	-6	6	89*	7
COc1cccc(C(=O)N/N=C(\C)c2ccc(NC(=O)Cc3ccccc3)cc2)c1OC	-2	13	-8	-16	13	-17
Cc1ccc2[nH]c(=O)c(CN(Cc3ccccc3)Cc3nnnn3C3CCCC3)cc2c1	4	-2	48	-3	13	-13
CCn1ccnc1CN(C)Cc1cn(-c2ccc(C)cc2)nc1-c1cccc(C)c1	-2	28	66*	-2	-7	24
COC(=O)c1ccc(C2C(C#N)=C(N)Oc3cc(N)ccc32)cc1 (stereo not given)	-3	11	4	1	-11	16
